Source: ChEMBL document CHEMBL3232822, “Synthesis of novel spiropyrazoline oxindoles and evaluation of cytotoxicity in cancer cell lines” (Eur J Med Chem, 2014)

Tests used:
MCF7 = assay: Cytotoxicity against human HER2-deficient MCF7 cells expressing estrogen receptor after 48 hrs by MTT assay; type: functional; settings: MCF7, 48 h
Outline: (§1)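 Cells (HEK 293T, MCF-7, MDA-MB-231 from ATCC) seeded the day before in medium with serum, penicillin G, streptomycin and 2 mM L-glutamine. Compounds in DMSO, serially diluted in medium, final DMSO ≤0.5% (v/v), same in controls. 48 h at 37 °C, 5% CO2. MTT 3 h, formazan dissolved in DMSO, A570. Triplicates, ≥3 experiments. GI50 from % viable cells.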

MDA-MB-231 = assay: Cytotoxicity against human HER2/estrogen receptor-deficient MDA-MB-231 cells after 48 hrs by MTT assay; type: functional; settings: MDA-MB-231, 48 h; outline: as §1
[1] = Cytotoxicity against HEK293T cells after 48 hrs by MTT assay; type: cell-based, HEK-293T; settings: human; outline: as §1
HEK-293T = assay: Selectivity index, ratio of GI50 for HEK293T cells to GI50 for human HER2-deficient MCF7 cells; type: functional
[2] = Solubility of the compound at 100 uM; type: physicochemical

O=C(c1ccccc1)[C@H]1C(c2ccccc2)=NN(c2ccccc2)[C@]12C(=O)Nc1ccc(Cl)cc12
GI50 (MCF7): > 100 µM

O=C1Nc2ccc(Cl)cc2[C@]12CC(c1ccccc1)=NN2
GI50 (MCF7): > 100 µM

CCOC(=O)[C@H]1C(c2ccccc2)=NN(c2ccccc2)[C@]12C(=O)Nc1ccc(Cl)cc12
GI50 (MCF7): > 100 µM

O=C1Nc2ccc(Br)cc2[C@]12CC(c1ccccc1)=NN2
GI50 (MCF7): > 100 µM

COc1ccc(C2=NN(c3ccccc3)[C@]3(C(=O)Nc4cc(Br)ccc43)[C@H]2c2ccccc2)cc1
GI50 (MCF7): 7 µM | GI50 (MDA-MB-231): 28.6 µM | GI50 at 48 h [1]: > 100 µM | RatioGI50 (HEK-293T): >14

O=C1Nc2ccc(Br)cc2[C@]12[C@@H](c1ccccc1)C(c1ccccc1)=NN2c1ccccc1
GI50 (MCF7): 7.3 µM | GI50 (MDA-MB-231): > 100 µM | GI50 at 48 h [1]: > 100 µM | RatioGI50 (HEK-293T): >13

COc1ccc(C2=NN(c3ccccc3)[C@]3(C(=O)Nc4cc(Cl)ccc43)[C@H]2c2ccccc2)cc1
GI50 (MCF7): 42.6 µM

CC(C)(C)C1=NN(c2ccccc2)[C@]2(C(=O)Nc3cc(Br)ccc32)[C@H]1c1ccccc1
GI50 (MCF7): 8.5 µM | GI50 (MDA-MB-231): 15 µM | GI50 at 48 h [1]: 20.9 µM | RatioGI50 (HEK-293T): 2.5

COc1ccc([C@H]2C(c3ccccc3)=NN(c3ccccc3)[C@]23C(=O)Nc2cc(Cl)ccc23)cc1
GI50 (MCF7): > 100 µM

O=C1Nc2ccccc2[C@]12CC(c1ccccc1)=NN2
GI50 (MCF7): > 100 µM

CC(C)(C)C1=NN(c2ccccc2)[C@]2(C(=O)Nc3c(Cl)cccc32)[C@H]1c1ccccc1
GI50 (MCF7): 8.6 µM | GI50 (MDA-MB-231): 6.4 µM | GI50 at 48 h [1]: 17.8 µM | RatioGI50 (HEK-293T): 2

O=C1Nc2ccccc2[C@]12[C@@H](c1ccccc1)C(c1ccccc1)=NN2c1ccccc1
GI50 (MCF7): > 100 µM

CC(C)(C)C1=NN(c2ccccc2)[C@]2(C(=O)Nc3cc(Cl)ccc32)[C@H]1c1ccccc1
GI50 (MCF7): 21.7 µM | GI50 (MDA-MB-231): > 50 µM | GI50 at 48 h [1]: > 50 µM | RatioGI50 (HEK-293T): >2 | solubility [2]: Insoluble

O=C1Nc2cc(Cl)ccc2[C@]12[C@@H](c1ccccc1)C(c1ccccc1)=NN2c1ccccc1
GI50 (MCF7): 27.1 µM | GI50 (MDA-MB-231): > 50 µM | GI50 at 48 h [1]: > 50 µM | RatioGI50 (HEK-293T): >2 | solubility [2]: Insoluble

COc1ccc(C2=NN(c3ccccc3)[C@]3(C(=O)Nc4ccc(Cl)cc43)[C@H]2c2ccccc2)cc1
GI50 (MCF7): 33.9 µM

O=C1Nc2ccc(Cl)cc2[C@]12[C@@H](c1ccccc1)C(c1ccccc1)=NN2c1ccccc1
GI50 (MCF7): 37.7 µM

O=C1Nc2cc(Br)ccc2[C@]12[C@@H](c1ccccc1)C(c1ccccc1)=NN2c1ccccc1
GI50 (MCF7): 9.6 µM | GI50 (MDA-MB-231): 8.3 µM | GI50 at 48 h [1]: 28.9 µM | RatioGI50 (HEK-293T): 3

COc1ccc(C2=NN(c3ccccc3)[C@]3(C(=O)Nc4c(Cl)cccc43)[C@H]2c2ccccc2)cc1
GI50 (MCF7): 11.5 µM | GI50 (MDA-MB-231): > 100 µM | GI50 at 48 h [1]: > 100 µM | RatioGI50 (HEK-293T): >8
